In ChEMBL document CHEMBL3352704, “Microwave-assisted synthesis of 3,5-disubstituted isoxazoles and evaluation of their anti-ageing activity” (2014) one finds Activity, inhibition and ILS data, which are given here for 7 compounds.

Calls of active or inactive are those of the source. No cut-off for these calls is given here.

Assay [1] relates to Caenorhabditis elegans. The experiment in a line: Antiaging activity in Caenorhabditis elegans Bristol isolate N2 assessed as lifespan. The format is functional, organism-based. The gist of the method: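 C. elegans N2 hermaphrodites, egg-lay synchronized, moved at L4 (80-120 per condition) onto UV-killed OP50/NGM plates carrying compound in DMSO diluted in M9, or DMSO alone; 20 °C, new plates every 2 days, exposure lifelong. Day 1 adult = t0. Scored daily for touch-provoked movement and pharyngeal pumping until death. Kaplan–Meier curves, log-rank test; repeated at least twice.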

Assay [2] deals with HLF1. The experiment in a line: Inhibition of H2O2-induced oxidative stress in human HLF1 cells assessed as cell viability at 5 uM pretreated for 24 hrs followed by addition of 300 uM H2O2 for 2.5 hrs. Format: functional, cell-based. In outline: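 HFL-1 embryonic lung fibroblasts in DMEM/10% FBS, fed about 16 h before assay; 10⁴ cells seeded, 24 h later given compound in DMSO or DMSO alone for 24 h. Then 300 μM H2O2 for 2.5 h with compound still present, PBS wash, 5-day recovery in complete medium. Cells counted in triplicate with a Coulter counter; at least two experiments.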

Assay [3] has as its system HLF1. The experiment in a line: Inhibition of H2O2-induced oxidative stress in human HLF1 cells assessed as increase in cell viability at 2 to 5 uM pretreated for 24 hrs followed by addition of 300 uM H2O2 for 2.5 hrs. Format: functional, cell-based.
Assay [4] deals with Caenorhabditis elegans. The experiment in a line: Antiaging activity in Caenorhabditis elegans Bristol isolate N2 assessed as lifespan at 10 uM. The format is functional, organism-based.
Assay [5] relates to Caenorhabditis elegans. The experiment in a line: Antiaging activity in Caenorhabditis elegans Bristol isolate N2 assessed as increase in lifespan at 1 uM (reference value: 15 +/- 0.85%). Format: functional.
The subject of assay [6] is Caenorhabditis elegans. The experiment in a line: Antiaging activity in Caenorhabditis elegans Bristol isolate N2 assessed as increase in lifespan at 20 uM (reference value: 15 +/- 0.85%). Format: functional.
The test system of assay [7] is Caenorhabditis elegans. The experiment in a line: Antiaging activity in Caenorhabditis elegans Bristol isolate N2 assessed as increase in lifespan at 10 uM (reference value: 15 +/- 0.85%). The format is functional.

On to `COc1c(C)c(C)c2c(c1C)CCC(C)(COCc1cc(-c3ccc(O)cc3)no1)O2` (stereo unspecified), for which the result in the assay with Caenorhabditis elegans [1] was inactive. For the same compound, the inhibition entry in the assay on HLF1 [2] was “inactive”.

Take `O=c1c(O)c(-c2ccc(O)c(O)c2)oc2cc(O)cc(O)c12`: the result with HLF1 [3] was Active. Also, the outcome in the assay with Caenorhabditis elegans [4] was inactive.

Regarding `Oc1ccc(-c2cc(-c3ccccc3)on2)cc1`, in the assay with Caenorhabditis elegans [1], the outcome was inactive. The inhibition entry in the assay with HLF1 [2] is “inactive”.

Turning to `Cc1c(C)c2c(c(C)c1O)C=CC(C)(COCc1cc(-c3ccc(O)cc3)no1)O2` (stereo unspecified), in the assay on Caenorhabditis elegans [5], the ILS at 1 µM turned out to be 18%. Besides, in the assay with HLF1 [3], the outcome was Active. In the assay on Caenorhabditis elegans [6], the increase in lifespan (ILS) at 20 µM stood at 20%. The ILS at 10 µM with Caenorhabditis elegans [7] was found to be 18%.

As for `OCc1cc(-c2ccc(O)cc2)no1`, the outcome in the assay on Caenorhabditis elegans [1] was inactive. The inhibition result in the assay with HLF1 [2] is “inactive”.

Turning to `Cc1c(C)c2c(c(C)c1O)C=CC(C)(COCc1cc(-c3ccc(F)cc3)no1)O2` (stereo unspecified), the outcome in the assay with Caenorhabditis elegans [1] was inactive. Besides, the inhibition result in the assay with HLF1 [2] is “inactive”.

As to `CCCc1cc(-c2ccc(O)cc2)no1`, the result with Caenorhabditis elegans [1] was inactive. Also, the inhibition result in the assay with HLF1 [2] was “inactive”.

As a reminder, the ILS is the gain in survival time of treated over control animals, in per cent.
